The source of these data is article PMC4340355 (ACS Chemical Biology, 2014).

As usually defined, the IC50 is the concentration that inhibits the measured activity by half.

Assay type in all cases: biochemical
Experiment [1] deals with T1, caspase-like (CaL) activity of rabbit proteasome fraction II (Oryctolagus cuniculus, UniProt A0A5F9DQW2).
T1 sequence (A0A5F9DQW2 1-212): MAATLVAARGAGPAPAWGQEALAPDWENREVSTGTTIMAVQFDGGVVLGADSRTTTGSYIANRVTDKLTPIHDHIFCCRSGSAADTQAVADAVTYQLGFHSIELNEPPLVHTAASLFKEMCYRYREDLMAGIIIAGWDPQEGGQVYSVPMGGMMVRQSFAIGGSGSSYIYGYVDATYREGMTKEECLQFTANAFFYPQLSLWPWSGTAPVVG
In words: Inhibition of proteasome-catalyzed hydrolysis of CaL sensor CaL1–633.

In experiment [2] the target is T2, chymotrypsin-like (ChL) activity of rabbit proteasome fraction II (Oryctolagus cuniculus, UniProt G1T4Q9).
T2 sequence (G1T4Q9 1-263): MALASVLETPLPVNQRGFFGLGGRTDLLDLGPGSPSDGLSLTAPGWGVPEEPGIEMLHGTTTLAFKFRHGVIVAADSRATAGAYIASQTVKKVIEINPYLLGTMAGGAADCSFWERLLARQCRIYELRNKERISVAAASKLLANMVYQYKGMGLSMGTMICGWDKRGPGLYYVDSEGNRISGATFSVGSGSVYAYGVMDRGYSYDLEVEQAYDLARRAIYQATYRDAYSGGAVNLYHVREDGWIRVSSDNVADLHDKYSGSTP
The experiment is described as follows: Inhibition of proteasome-catalyzed hydrolysis of ChL sensor ChL1–488.

In experiment [3] the target is yeast proteasome CaL mutant (Saccharomyces cerevisiae, UniProt P25043+P30656+P38624). The experiment is described as follows: Rate of sensor cleavage by yeast deficient lysate, CaL mutant.
The next experiment relates to proteasome.
Experiment [4] relates to rabbit proteasome fraction II. The experiment is described as follows: Rate of proteolysis. Summed up:
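Fluorescence followed 2 h at RT. Rate came from a linear fit to the first 10% substrate consumption. FU were converted to μmol via overnight-spiked fold change and a standard line. No-enzyme controls were run. Values are mean ± SD of triplicates.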

Where two headings read alike, the source gives them in different places. Peptide text beside a SMILES is read from it. * marks the point of attachment. Cbz = O=C(OCc1ccccc1)*

Consider `CC(C)C[C@@H](C=O)NC(=O)[C@H](CC(C)C)NC(=O)[C@H](CC(C)C)NC(=O)OCc1ccccc1` [MG132] (Cbz-Leu-Leu-Leu-aldehyde), for which the half-maximal inhibitory concentration (IC50) worked out at 180 ± 150 µM in experiment [1] and 0.62 ± 0.06 µM in experiment [2].
As for DyLight633–nLPnLDK(AB40) [CaL1–633], the “proteolysis by the proteasome containing the mutation in the CaL subunit” value in experiment [3] is “not proteolyzed”. Besides, in the experiment on proteasome (in the presence of CaL1–633), the “effect on TL activity” value is given as “reduced”. For the same molecule, the specific activity in experiment [4] (2.5 μM sensor) is 0.03 ± 0.001 nmol min^–1 mg^–1 enzyme; in experiment [4] (5 μM sensor) it was 0.02 ± 0.002 nmol min^–1 mg^–1 enzyme.
As for FAM–HHSLK(AB40) [ChL1–488], the “reduction of the rate of proteolysis of ChL1–488” value with proteasome (in the presence of CaL1–633) is reported as “up to 90%”; with proteasome (in the presence of TL1–550) it was “up to 50%”. The specific activity in experiment [4] (2.5 μM sensor) came out at 0.22 ± 0.02 nmol min^–1 mg^–1 enzyme; in experiment [4] (5 μM sensor) it was 0.31 ± 0.03 nmol min^–1 mg^–1 enzyme.
For the molecule TAMRA–LRRK(AB40) [TL1–550], in the experiment with proteasome (in the presence of TL1–550), the “effect on CaL activity” value is given as “impaired”. Further, the “enhancement of the rate of TL1–550 hydrolysis” value in the experiment on proteasome (when ChL1–488 is present) was “up to 5 fold”. The results for the specific activity in experiment [4] (2.5 μM sensor) and in experiment [4] (5 μM sensor) were 0.05 ± 0.003 nmol min^–1 mg^–1 enzyme and 0.06 ± 0.001 nmol min^–1 mg^–1 enzyme, respectively.
